This passage reports EC50, IC50 and DC50 results from ChEMBL document CHEMBL1146656, “The monoethyl ester of meconic acid is an active site inhibitor of HCV NS5B RNA-dependent RNA polymerase” (Bioorg Med Chem Lett, 2004).

The structures appear in SMILES notation.

One assay has as its system Hepatitis C virus. The assay can be described thus: Tested for inhibition of HCV RNA replication in a cell-basedassay; No significant inhibition. Type of assay: functional, organism-based, Hepacivirus hominis.
Assay [1] concerns the target T1, RNA-directed RNA polymerase (Hepacivirus hominis, UniProt O39930). The assay can be described thus: Inhibitory potency against NS5B HCV polymerase. The method, boiled down:
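NS5BΔC55 (C-terminal 55-residue truncation) expressed in E. coli and purified to homogeneity, used at 5 nM in 20 mM Tris/HCl pH 7.5, 0.05% Triton X-100, 2% glycerol, 50 mM NaCl, 1 mM DTT, 5 mM MgCl2. Enzyme preincubated 20 min at 23 °C with poly(rA)/oligo(rU) (20 µg/mL final). Started with 10 µM 3H-UTP, 30 min at 23 °C. Acid-insoluble radioactivity counted. IC50 from three-parameter logistic fit; mean of 2–4 experiments.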

Assay [2] has as its target T1, RNA-directed RNA polymerase. Put plainly: Inhibitory potency of compound in presence of Mg2+ ion against NS5B HCV polymerase. The method, boiled down:
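NS5B with C-terminal 55-residue truncation (ΔC55), expressed in E. coli and purified; 5 nM enzyme in 20 mM Tris/HCl pH 7.5, 0.05% Triton X-100, 2% glycerol, 50 mM NaCl, 1 mM DTT, 5 mM MgCl2. Enzyme preincubated 20 min at 23 °C with poly(rA)/oligo(rU) (20 µg/mL final). Started with 10 µM 3H-UTP, 30 min at 23 °C. Acid-insoluble radioactivity measured; IC50 from three-parameter logistic fit; mean of 2–4 experiments.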

Assay [3] has the same target. Put plainly: Inhibitory potency of compound in presence of Mn2+ ion against NS5B HCV polymerase.
The target is the same in assay [4]. Put plainly: Ability of compound to displace [3H]-DKA from NS5B HCV polymerase by 50%.

T1 sequence (O39930 whole entry, the tested form may be a part): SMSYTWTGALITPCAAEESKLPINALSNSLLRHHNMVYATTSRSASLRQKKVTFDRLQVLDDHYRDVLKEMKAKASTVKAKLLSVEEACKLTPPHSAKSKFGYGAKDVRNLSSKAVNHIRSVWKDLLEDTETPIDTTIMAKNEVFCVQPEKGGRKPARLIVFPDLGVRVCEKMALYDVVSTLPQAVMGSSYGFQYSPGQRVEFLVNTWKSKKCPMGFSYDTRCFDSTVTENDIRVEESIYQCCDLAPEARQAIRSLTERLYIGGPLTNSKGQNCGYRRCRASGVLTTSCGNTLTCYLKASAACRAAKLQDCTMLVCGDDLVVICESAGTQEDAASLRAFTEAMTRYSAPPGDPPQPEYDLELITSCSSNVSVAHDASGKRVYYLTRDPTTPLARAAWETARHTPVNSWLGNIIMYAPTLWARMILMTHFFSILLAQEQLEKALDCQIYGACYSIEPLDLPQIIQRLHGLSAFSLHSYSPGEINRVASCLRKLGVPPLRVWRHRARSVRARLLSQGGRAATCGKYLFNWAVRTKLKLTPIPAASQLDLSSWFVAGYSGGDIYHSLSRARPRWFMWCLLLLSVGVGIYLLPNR

For the molecule `CCN(CC)C(=O)c1cc(=O)c(O)c(C(=O)O)o1`, in the assay on Hepatitis C virus, the EC50 was above 50 µM. Besides, in assay [1], the IC50 was above 100 µM.
On the same counts, the results for `O=C(O)c1occc(=O)c1O` are above 50 µM and 51 µM.
With `O=C(O)c1cc(=O)c(O)c(C(=O)O)o1`, the IC50 is above 100 µM in assay [2], 18000 nM in assay [3] and above 100 µM in assay [1]. This molecule came in with a concentration for a half-maximal effect (EC50) in the assay with Hepatitis C virus of 50 µM.
As to `CCOC(=O)c1cc(=O)c(O)c(C(=O)O)o1`, the IC50 in assay [2] was 2.25 µM; in assay [3] it was 165 nM; in assay [1] it was 2.25 µM. The DC50 in assay [4] was determined as 1200 nM. This molecule also yielded an EC50 in the assay with Hepatitis C virus above 50 µM.
As for `COC(=O)c1oc(C(=O)O)cc(=O)c1O`, the EC50 with Hepatitis C virus was above 50 µM. For the same molecule, in assay [1], the half-inhibitory concentration (IC50) was above 100 µM.
The molecule `O=C(O)c1oc(COCc2ccccc2)cc(=O)c1O` showed an EC50 in the assay on Hepatitis C virus above 50 µM. This molecule registered an IC50 in assay [1] above 100 µM.
Regarding `CCOC(=O)c1cc(=O)c(O)c(C(=O)OCC)o1`, the values for the IC50 in assay [2], in assay [3] and in assay [1] were above 100 µM, 4000 nM and above 100 µM, respectively. The EC50 in the assay on Hepatitis C virus was above 50 µM.
In assay [4], `O=C(O)C(=O)/C=C(\O)c1ccccc1` registered a DC50 of 300 nM. In the assay on Hepatitis C virus, this molecule gave an EC50 above 50 µM.
Regarding `CCOC(=O)c1cc(=O)c(O)co1`, the EC50 in the assay with Hepatitis C virus was above 50 µM. For the same molecule, the IC50 in assay [1] is above 100 µM.
In turn, `CCNC(=O)c1cc(=O)c(O)c(C(=O)O)o1` showed an EC50 in the assay with Hepatitis C virus above 50 µM. Besides, in assay [1], inhibition was half-maximal at 24 µM (IC50).
Take `CCOCc1cc(=O)c(O)c(C(=O)O)o1`: the results for the IC50 in assay [2], in assay [3] and in assay [1] were 16.2 µM, 800 nM and 16.2 µM, respectively. Also, the EC50 in the assay on Hepatitis C virus is above 50 µM.
As for `CC(C)(C)OC(=O)c1cc(=O)c(O)c(C(=O)O)o1`, the EC50 with Hepatitis C virus is above 50 µM. This molecule also had an IC50 in assay [1] of 36 µM.
Consider `O=C(O)c1oc2ccccc2c(=O)c1O`, for which the IC50 in assay [2] is 23 µM; in assay [3] it was 1900 nM. Further, the EC50 with Hepatitis C virus was above 50 µM.

In general, EC50 refers to the midpoint of the concentration-response curve. A lower EC50 goes with higher potency in that assay. Usually IC50 stands for the concentration at which inhibition is half-maximal.
